The text below walks through data of ChEMBL document CHEMBL1132288, “Synthesis and in vitro pharmacology of a series of new chiral histamine H3-receptor ligands: 2-(R and S)-Amino-3-(1H-imidazol-4(5)-yl)propyl ether derivatives” (J Med Chem, 1999).

Molecules are shown by their SMILES. Calls of active or inactive are those of the source. The calls are words filed in the database; no cut-off is given here.

The target in assay [1] is Histamine H3 receptor (Rattus norvegicus) (UniProt Q9QYN8). Put plainly: Binding affinity for Histamine H3 receptor. Put shortly:
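Affinity for the H3 receptor measured in an in vitro binding assay by displacement of the radioligand [3H]R-(α)-methylhistamine.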

For assay [2] the target is unchanged. Conditions: filed as antagonist, 10e-6 M.
Assay [3] has the same target. Conditions: Striatum, filed as antagonist, 10e-6 M.
Assay [4] has the same target. Conditions: filed as antagonist; 10e-5 M.
For assay [5] the target is unchanged. The conditions noted are these: Striatum; filed as antagonist; 10e-5 M.
The target in assay [6] is T1, Histamine H3 receptor (Rattus norvegicus, UniProt Q9QYN8). Briefly: Binding affinity of compound against Histamine H3 receptor. Put shortly:
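Displacement of the radioligand [3H]R-(α)-methylhistamine from the histamine H3 receptor in an in vitro receptor binding assay.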

The target of assay [7] is Histamine H3 receptor (Rattus norvegicus) (UniProt Q9QYN8). Briefly: Agonistic activity, Histamine H3 receptor dependent activation of G-proteins with GTP gamma-[35S] autoradiography of rat cortical tissue sections. at 10e-5 M conc; maximal response. In kind it is functional. The conditions noted are these: filed as agonist. Put shortly: (§1)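 Rat brain tissue sections were incubated with the test compound at the stated concentrations together with GTPγ[35S], then washed and dried. Film autoradiograms were digitized and quantified against [14C] standards. Responses were read from cerebral cortex and striatum, four animals per region, with cerebellum (no H3 receptors) as a nonspecific-effect control.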
Histamine H3 receptor (Rattus norvegicus), sequence (Q9QYN8 whole entry): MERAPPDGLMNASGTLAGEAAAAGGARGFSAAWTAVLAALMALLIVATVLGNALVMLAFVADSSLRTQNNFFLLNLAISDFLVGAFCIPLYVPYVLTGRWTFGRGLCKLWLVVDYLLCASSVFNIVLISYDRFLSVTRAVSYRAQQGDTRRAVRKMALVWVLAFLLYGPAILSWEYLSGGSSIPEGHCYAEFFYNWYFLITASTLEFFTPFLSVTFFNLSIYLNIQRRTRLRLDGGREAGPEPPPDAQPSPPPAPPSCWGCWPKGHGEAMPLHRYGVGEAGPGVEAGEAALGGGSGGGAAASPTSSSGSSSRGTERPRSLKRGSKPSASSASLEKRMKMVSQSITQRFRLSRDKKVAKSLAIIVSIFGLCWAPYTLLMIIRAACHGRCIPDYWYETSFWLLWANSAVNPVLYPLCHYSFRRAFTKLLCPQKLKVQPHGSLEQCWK

The target is the same in assay [8]. Briefly: Agonistic activity, Histamine H3 receptor dependent activation of G-proteins with GTP gamma-[35S] autoradiography of rat striatal tissue sections. at 10e-5 M conc.; maximal response. The assay is classed as functional. The conditions noted are these: filed as agonist. Put shortly:
as §1

The target is the same in assay [9]. Put plainly: Agonistic activity, H3-receptor dependent activation of G-proteins with GTP gamma-[35S] autoradiography of rat striatal tissue sections. at 10e-5 M conc.; maximal response. The conditions noted are these: filed as agonist. In kind it is functional. In short, it runs like this:
as §1

The target is the same in assay [10]. Put plainly: Agonistic activity, H3-receptor dependent activation of G-proteins with GTP gamma-[35S] autoradiography of rat cortical tissue sections. at 10e-5 M conc.; maximal response. In kind it is functional. The conditions noted are these: filed as agonist. Put shortly: as §1
For assay [11] the target is unchanged. Put plainly: Agonistic activity, Histamine H3 receptor dependent activation of G-proteins with GTP gamma-[35S] autoradiography of rat striatal tissue sections. at 10e-5 M conc.; half-maximal response. The assay is classed as functional. Conditions: filed as partial agonist. In short, it runs like this: as §1
Assay [12] has the same target. Briefly: Agonistic activity, Histamine H3 receptor dependent activation of G-proteins with GTP gamma-[35S] autoradiography of rat cortical tissue sections. at 10e-5 M conc.; half-maximal response. The assay is classed as functional. Conditions: filed as partial agonist. Put shortly: as §1
Assay [13] has the same target. Put plainly: Agonistic activity, Histamine H3 receptor dependent activation of G-proteins with GTP gamma-[35S] autoradiography of rat cortical tissue sections. at 10e-5 M conc.;no response above basal. The assay is classed as functional. Put shortly:
as §1

The target is the same in assay [14]. Put plainly: Agonistic activity, Histamine H3 receptor dependent activation of G-proteins with GTP gamma-[35S] autoradiography of rat striatal tissue sections. at 10e-5 M conc.;no response above basal. The assay is classed as functional. Put shortly:
as §1

Assay [15] has the same target. The conditions noted are these: Striatum; 10e-8 M.
Assay [16] has the same target. The conditions noted are these: 10e-8 M.
The target is the same in assay [17]. Conditions: Striatum; filed as antagonist; 10e-8 M.
Assay [18] has the same target. Conditions: filed as antagonist; 10e-8 M.
The target is the same in assay [19]. Conditions: Striatum, 10e-5 M.
For assay [20] the target is unchanged. The conditions noted are these: filed as antagonist; 10e-5 M. This is another data set of the same source.
The target is the same in assay [21]. The conditions noted are these: Striatum; filed as antagonist; 10e-6 M.
The target is the same in assay [22]. Conditions: filed as antagonist.
Assay [23] has the same target. Conditions: filed as antagonist. This is another data set of the same source.
Assay [24] shares this target. The conditions noted are these: filed as antagonist; 10e-6 M.
The target is the same in assay [25]. Briefly: Agonistic activity, Histamine H3 receptor dependent activation of G-proteins with GTP gamma-[35S] autoradiography of rat cortical tissue sections. at 10e-5 M conc.; weak response (between half-maximal and basal. The assay is classed as functional. The conditions noted are these: filed as partial agonist. Put shortly: as §1
For assay [26] the target is unchanged. Conditions: filed as agonist; 10e-5 M.
The target is the same in assay [27]. Briefly: Agonistic activity, Histamine H3 receptor dependent activation of G-proteins with GTP gamma-[35S] autoradiography of rat cortical tissue sections. at 10e-5 M conc.; maximal response. In kind it is functional. Conditions: filed as agonist. In short, it runs like this: as §1
For assay [28] the target is unchanged. Conditions: filed as antagonist; 10e-6 M. This is another data set of the same source.
Assay [29] addresses T1, Histamine H3 receptor. Briefly: PKi was measured by Histamine H3 receptor binding assay (N-alpha-MeHA) on rat cerebral cortex. In kind it is tissue-based. In short, it runs like this:
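Affinity measured by displacement of the radioligand [3H]R-(α)-methylhistamine in an in vitro H3-receptor binding assay.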

T1 sequence (Q9QYN8 whole entry): as above

In the case of `N[C@@H](Cc1ccccc1)C(=O)N[C@@H]1C[C@H]1c1c[nH]cn1`, the pD2 in assay [1] came out at 8.7.

Regarding `N=C(N)SCCc1c[nH]cn1`, in assay [1], the pD2 amounted to 8.1.

On to `NCCc1c[nH]cn1.N[C@H](COCc1ccccc1)Cc1c[nH]cn1`, for which the Antagonist activity entry in assay [2], in [3], in [4] and in assay [5] was “Antagonist” each time.

One may read the Ki as a dissociation constant, usually derived from enzyme kinetics or from competition with a known ligand. Low values mean higher affinity, high ones lower affinity. In turn, `N[C@H](/C=C/[C@@H]1C[C@H]1c1c[nH]cn1)CC1CCCCC1` had a Ki at Histamine H3 receptor [6] of 0.398 nM.

Regarding `N[C@@H](COCC1CCCCC1)Cc1c[nH]cn1`, the Agonistic activity result in [7] and in assay [8] was “Agonist” each time.

With `NCCCCCc1c[nH]cn1`, the Agonistic activity result in assay [9] and in [10] was “Agonist” each time.

For the compound `N[C@@H](Cc1ccccc1)C(=O)NCCc1c[nH]cn1`, on Histamine H3 receptor [6], the Ki is 100 nM.

Turning to `N[C@H](COCc1ccc(Br)cc1)Cc1c[nH]cn1`, the Agonistic activity result in assay [11] and in assay [12] was “Partial agonist” in each case.

In assay [1], `N=C(N)CCCc1c[nH]cn1` came in with a pD2 of 9.

For `N[C@H](COCc1ccc(I)cc1)Cc1c[nH]cn1`, the Agonistic activity result in assay [13] and in assay [14] was “inactive” in each case.

Take `N=C(NCc1ccc(Cl)cc1)SCCCc1c[nH]cn1.NCCc1c[nH]cn1`: the Antagonist activity result in assay [15] and in [16] was “inactive” each time.

On to `NCCc1c[nH]cn1.S=C(NC1CCCCC1)N1CCC(c2c[nH]cn2)CC1`, for which the results for the Antagonist activity result in [17] and in assay [18] were “Antagonist” and “Agonist”, respectively.

In the case of `NCCc1c[nH]cn1.N[C@@H](COCc1ccccc1)Cc1c[nH]cn1`, the Antagonist activity result in assay [2], in assay [3], in assay [4] and in assay [5] was “Antagonist” in each case.

Turning to `CNCCc1cnc[nH]1`, in assay [1], the pD2 was 7.7.

In turn, `C[C@H](c1c[nH]cn1)[C@@H](C)N` displayed a pD2 in assay [1] of 8.5.

Take `NCCc1c[nH]cn1.N[C@H](COCc1ccc(Br)cc1)Cc1c[nH]cn1`: the Antagonist activity result in [2] is “Antagonist”; in [19] it was “Partial agonist”; in assay [20] it was “Partial antagonist”; in assay [3], “Antagonist”.

With `N[C@@H](COCc1ccc(Br)cc1)Cc1c[nH]cn1`, the Agonistic activity entry in [11] and in [12] was “Partial agonist” throughout.

As to `N[C@H](Cc1ccccc1)C(=O)NCCc1c[nH]cn1`, the Ki at Histamine H3 receptor [6] is over 10000 nM.

Take `NCCc1c[nH]cn1.N[C@H](COCc1ccc(I)cc1)Cc1c[nH]cn1`: the Antagonist activity entry in assay [21], in assay [22], in assay [23] and in [24] was “Partial antagonist” throughout.

In the case of `c1nc(CC2CCNCC2)c[nH]1`, in [1], the pD2 came to 8.

Turning to `N[C@@H](COCc1ccccc1)Cc1c[nH]cn1`, the Agonistic activity result in assay [13] and in [14] was “inactive” each time.

As to `NCCc1c[nH]cn1.N[C@@H](COCc1ccc(I)cc1)Cc1c[nH]cn1`, the Antagonist activity entry in [2] was “Antagonist”; in [19] (filed as antagonist) it was “Partial agonist”; in assay [20], “Partial antagonist”; in assay [3], “Antagonist”.

`C[C@H](N)[C@@H](C)c1c[nH]cn1` showed a pD2 in assay [1] of 6.5.

Compound `CC(C)(C)CCC#C[C@@H]1C[C@H]1c1c[nH]cn1` [CIPRALISANT] gave a Ki on Histamine H3 receptor [6] of 0.126 nM. Further, the pD2 in [1] was determined as 8.5.

On to `N[C@@H](COCc1ccc(I)cc1)Cc1c[nH]cn1`, for which the Agonistic activity entry in assay [13] and in assay [14] was “inactive” each time.

Consider `C[C@H]1NCC[C@@H]1c1c[nH]cn1`, for which the pD2 in [1] came to 7.1.

On to `NCCc1c[nH]cn1.N[C@@H](COCC1CCCCC1)Cc1c[nH]cn1`, for which the Antagonist activity result in [2], in [3], in assay [4] and in assay [5] was “Antagonist” each time.

`N[C@H](COCc1ccccc1)Cc1c[nH]cn1`: the Agonistic activity entry in assay [25] and in [11] was “Partial agonist” throughout.

Regarding `N[C@@H]1C[C@H]1c1cnc[nH]1` [VUF-5296], affinity at Histamine H3 receptor [6] was put at a Ki of 3.16 nM.

Turning to `NCCc1c[nH]cn1`, the Agonistic activity entry in assay [8] and in assay [27] was “Agonist” in each case. For the same compound, in assay [26], the Agonist activity entry was “Agonist”. Moreover, the Antagonist activity result in [28] is “Antagonist”. This compound returned a pD2 in assay [1] of 7.2.

With `NCCc1c[nH]cn1.N[C@H](COCC1CCCCC1)Cc1c[nH]cn1`, the Antagonist activity result in assay [2], in assay [3], in assay [4] and in assay [5] was “Antagonist” each time.

With `N[C@H](COCC1CCCCC1)Cc1c[nH]cn1`, the Agonistic activity entry in assay [8] and in assay [27] was “Agonist” in each case.

Turning to `N[C@H](/C=C\[C@@H]1C[C@H]1c1c[nH]cn1)CC1CCCCC1`, the Ki on Histamine H3 receptor [6] is 100 nM.

For `c1ccc(COCCCc2c[nH]cn2)cc1` [PROXYFAN], the affinity at Histamine H3 receptor [29] corresponds to a Ki of 5.01 nM.

`N[C@H]1C[C@@H]1c1c[nH]cn1` [VUF-5297] had an inhibition constant (Ki) on Histamine H3 receptor [6] of 25.1 nM.

In turn, `N[C@@H](Cc1ccccc1)C(=O)N[C@H]1C[C@@H]1c1c[nH]cn1` had an inhibition constant (Ki) at Histamine H3 receptor [6] of 20 nM.

As for `NCCc1c[nH]cn1.N[C@@H](COCc1ccc(Br)cc1)Cc1c[nH]cn1`, the Antagonist activity entry is “Antagonist” in assay [2], “Partial agonist” in [19], “Partial antagonist” in assay [20] and “Antagonist” in [3].

In [1], `C[C@@H](N)Cc1c[nH]cn1` gave a pD2 of 8.4.

For `Ic1ccc(COCCCc2c[nH]cn2)cc1.NCCc1c[nH]cn1`, the Antagonist activity entry in [15] and in [16] was “inactive” in each case.

In turn, `C[C@@H]1NCC[C@H]1c1c[nH]cn1` displayed a pD2 in [1] of 7.1.
